In ChEMBL document CHEMBL1828578, “Antimalarial activities of new guanidylimidazole and guanidylimidazoline derivatives” (J Med Chem, 2011) one finds IC50, half-life and Activity data, which are given here for 22 molecules.

Data set [1] deals with Plasmodium falciparum. Put plainly: Antimalarial activity against […] of Plasmodium falciparum TM91C235 after for 3 days by microdilution technique. Type of data set: functional, organism-based. The following applies: TM91C235, 72 h. In outline:
(§1)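 P. falciparum clones were tested in vitro using a modified semiautomated microdilution technique.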

Data set [2] can be described thus: Metabolic stability of the compound in mouse liver microsomes assessed as half life at 1 uM by LC-MS analysis. Type of data set: ADME, Microsome. The gist of the method: (§2)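 Compound at 1 μM final (from 10 or 20 mM DMSO stocks) was incubated with 0.5 mg/mL pooled human or mouse liver microsomes. The mix held 1.3 mM NADP and 3.3 mM MgCl₂ in 0.1 M PBS pH 7.4, and the reaction was started with 1 U/mL G6PD. Incubation was at 37 °C with shaking, and samples were quenched with cold acetonitrile at 0, 10, 20, 30 and 60 min.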
(In general: Liver microsomes are vesicles of endoplasmic reticulum, rich in cytochrome P450 enzymes.)

Data set [3] relates to Plasmodium falciparum. The experiment in a line: Antimalarial activity against […] of Plasmodium falciparum W2 after for 3 days by microdilution technique. Type of data set: functional, organism-based. The following applies: W2, 72 h. The gist of the method: as §1
In data set [4] the test system is Plasmodium falciparum. Put plainly: Antimalarial activity against sporozoites stage of Plasmodium falciparum D6 after 3 days by microdilution technique. Type of data set: functional, organism-based. As to conditions: D6, 72 h, in the assay text read “blood stage” for “sporozoites stage”. The gist of the method: as §1
Background: Dilution methods test growth across graded concentrations, often in twofold steps.

Data set [5] is described as follows: Metabolic stability of the compound in human liver microsomes assessed as half life at 1 uM by LC-MS analysis. Type of data set: ADME, Microsome. The gist of the method:
as §2

The test system of data set [6] is Plasmodium berghei. Put plainly: Antimalarial activity against Plasmodium berghei in exoerythrocytic mouse model assessed as causal prophylaxis at 160 mg/kg/day, po administered one day before infection, on day of infection and one day post infection. Type of data set: functional, organism-based. The gist of the method:
(§3)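 P. berghei sporozoite exoerythrocytic mouse model. Compound was ground and suspended in hydroxyethylcellulose plus Tween 80, then given po at several dose levels once daily: the day before, 4 h before, and the day after sporozoite inoculation. Mice alive on day 31 with no parasites in any blood film were scored as protected.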

In data set [7] the test system is Plasmodium berghei. Put plainly: Antimalarial activity against Plasmodium berghei in exoerythrocytic mouse model assessed as causal prophylaxis at 320 mg/kg/day, po administered one day before infection, on day of infection and one day post infection. Type of data set: functional, organism-based. The gist of the method:
as §3

Data set [8] deals with Mus musculus. The experiment in a line: Toxicity against exoerythrocytic mouse model assessed as reduction in body weight at 320 mg/kg/day, po administered one day before infection, on day of infection and one day post infection measured up to 31 days. Type of data set: organism-based. Also on record: route oral. The following applies: in vivo, 744 h.
The subject of data set [9] is Mus musculus. The experiment in a line: Toxicity in exoerythrocytic mouse model assessed as reduction in body weight at 160 mg/kg/day, po administered one day before infection, on day of infection and one day post infection measured on day 31. Type of data set: organism-based. Also on record: route oral. The following applies: in vivo.
The nature of data set [10]: Metabolic stability of the compound in rhesus monkey microsomes assessed as half life at 1 uM by LC-MS analysis. Type of data set: ADME, Macaca mulatta, Microsome.

Broadly, the IC50 is the midpoint of a concentration-inhibition curve. A word on the half-life: it is the time needed for the level to fall by half in the phase considered.

Molecules are shown by their SMILES. Values after ≈ are worked out from the molar mass of the structure shown. Active and inactive are the calls of the source.

As to `CC(C)N1CCN=C1/N=C(/Nc1ccc(Cl)c(Cl)c1)NC12CC3CC(CC(C3)C1)C2`, the IC50 came to 0.2 mg/L (≈ 0.446 µM) in data set [1], 0.2 mg/L (≈ 0.446 µM) in data set [3] and 0.3 mg/L (≈ 0.669 µM) in data set [4]. Further, the half-life at 1 µM in [2] and in data set [5] was more than 60 min throughout.
`CC(C)n1ccnc1/N=C(/NC(=O)C(C)(C)C)Nc1ccc(Cl)c(Cl)c1`: the IC50 in data set [1], in data set [3] and in data set [4] was more than 5 mg/L in each case. For the same molecule, the half-life at 1 µM in [2] and in data set [5] was more than 60 min in each case. The outcome in data set [6] and in data set [7] was inactive.
For the molecule `CC(C)n1ccnc1/N=C(/Nc1ccc(Cl)c(Cl)c1)NC(C)(C)C`, the half-life at 1 µM in [2] was found to be 18.2 min; in data set [5], 40.4 min. The result in [6] and in [7] was inactive. Further, the IC50 in data set [3] worked out at 1 mg/L (≈ 2.72 µM); in data set [4], 1.1 mg/L (≈ 2.99 µM).
On to `CC(C)n1ccnc1/N=C(/NC(=O)OC(C)(C)C)Nc1ccc(Cl)c(Cl)c1`, for which the IC50 in data set [1], in [3] and in data set [4] was more than 5 mg/L each time. Besides, the half-life at 1 µM in data set [2] and in data set [5] was more than 60 min each time.
On to `CC(C)n1ccnc1/N=C(/NC(=O)Cc1ccccc1)Nc1ccc(Cl)c(Cl)c1`, for which the IC50 in data set [1], in [3] and in [4] was more than 5 mg/L each time. Further, the half-life at 1 µM was 50.8 min in data set [2] and more than 60 min in data set [5]. The result in [6] and in data set [7] was inactive.
In the case of `CCC(CC)C(=O)N/C(=N/c1nccn1C(C)C)Nc1ccc(Cl)c(Cl)c1`, the IC50 in data set [1] came to 2.9 mg/L (≈ 7.07 µM); in [3], 0.3 mg/L (≈ 0.731 µM); in data set [4] it was 1 mg/L (≈ 2.44 µM). The half-life at 1 µM in [2] and in data set [5] was more than 60 min each time. Besides, the result in data set [6] and in data set [7] was inactive.
For the molecule `CC(C)N1CCN=C1/N=C(/Nc1ccc(Cl)c(Cl)c1)NC(C)(C)C`, the half-life at 1 µM in [2] was 16.6 min; in data set [5] it was more than 60 min. Moreover, in data set [6], the result was inactive. For the same molecule, the IC50 in data set [3] and in [4] was 0.4 mg/L (≈ 1.08 µM) throughout. Also, the Activity result in data set [8] and in data set [9] was “Toxic” throughout.
As for `CC(C)N/C(=N\c1nccn1Cc1ccccc1)Nc1ccc(Cl)c(Cl)c1`, the IC50 came out at 2.5 mg/L (≈ 6.21 µM) in [1], 1.6 mg/L (≈ 3.98 µM) in [3] and 1.3 mg/L (≈ 3.23 µM) in data set [4]. The half-life at 1 µM in data set [2] was determined as 18 min; in [5], 16 min. The result in data set [6] and in [7] was inactive.
`N/C(=N\c1nccn1Cc1ccccc1)Nc1ccc(Cl)c(Cl)c1`: the IC50 in [1], in data set [3] and in data set [4] was more than 2 mg/L in each case. Also, the figures for the half-life at 1 µM in [2] and in data set [5] were 37 min and more than 60 min, respectively. Moreover, the outcome in data set [6] and in data set [7] was inactive.
On to `CC(C)C(=O)N/C(=N/c1nccn1C(C)C)Nc1ccc(Cl)c(Cl)c1`, for which the IC50 in data set [1] was 2.2 mg/L (≈ 5.75 µM); in data set [3], 1 mg/L (≈ 2.62 µM); in [4], 2.5 mg/L (≈ 6.54 µM). Further, the half-life at 1 µM in data set [2] and in data set [5] was more than 60 min throughout.
With `CC(C)(C)Cn1ccnc1/N=C(/Nc1ccc(Cl)c(Cl)c1)NC(C)(C)C`, the half-life at 1 µM in [2] turned out to be 11.7 min; in data set [5], 12.1 min. The result in data set [6] and in data set [7] was inactive. Moreover, the IC50 in data set [3] and in [4] was 0.8 mg/L (≈ 2.02 µM) throughout.
With `CC(C)C(=O)N/C(=N/c1nccn1Cc1ccccc1)Nc1ccc(Cl)c(Cl)c1`, the IC50 in [1], in data set [3] and in data set [4] was more than 2 mg/L each time. For the same molecule, the half-life at 1 µM in [2] amounted to 11 min; in data set [5] it was 19.7 min. Besides, the outcome in data set [6] and in data set [7] was inactive.
As to `CC(C)N/C(=N\C1=NCCN1C(C)C)Nc1ccc(Cl)c(Cl)c1`, the IC50 worked out at 0.7 mg/L (≈ 1.96 µM) in data set [1], 0.4 mg/L (≈ 1.12 µM) in data set [3] and 0.5 mg/L (≈ 1.4 µM) in data set [4]. Also, the half-life at 1 µM was 13.6 min in data set [2] and 50.7 min in data set [5]. Besides, the outcome in data set [6] was inactive. The Activity entry in data set [8] and in data set [9] was “Toxic” each time.
With `CC(C)N/C(=N\c1nccn1C(C)(C)C)Nc1ccc(Cl)c(Cl)c1`, the IC50 in data set [1] turned out to be 0.9 mg/L (≈ 2.44 µM); in data set [3] it was 0.4 mg/L (≈ 1.09 µM); in data set [4] it was 1.4 mg/L (≈ 3.8 µM). Besides, the values for the half-life at 1 µM in data set [2] and in data set [5] were 9 min and 48 min, respectively. The Activity result in data set [8] and in data set [9] was “Toxic” each time.
`CC(C)N/C(=N\c1nccn1CC(C)(C)C)Nc1ccc(Cl)c(Cl)c1`: the result in data set [6] and in data set [7] was inactive. For the same molecule, the IC50 turned out to be 1.5 mg/L (≈ 3.92 µM) in data set [3] and 1.1 mg/L (≈ 2.88 µM) in data set [4]. In addition, the half-life at 1 µM in data set [5] worked out at 20.3 min.
For the molecule `CC(C)n1ccnc1/N=C(\NCC(C)(C)C)Nc1ccc(Cl)c(Cl)c1`, the half-life at 1 µM in data set [2] was 10.8 min; in data set [5], 32.9 min. In addition, the outcome in data set [6] and in [7] was inactive. In addition, the half-inhibitory concentration (IC50) amounted to 0.9 mg/L (≈ 2.35 µM) in [3] and 1.4 mg/L (≈ 3.66 µM) in data set [4].
On to `CC(C)N1CCN=C1/N=C(\N)Nc1ccc(Cl)c(Cl)c1`, for which the IC50 was 1.2 mg/L (≈ 3.82 µM) in data set [1], 0.7 mg/L (≈ 2.23 µM) in data set [3] and 1.4 mg/L (≈ 4.46 µM) in data set [4]. The half-life at 1 µM in data set [2] is more than 60 min; in data set [10], 36.3 min; in data set [5], more than 60 min.
Turning to `CC(C)N/C(=N\c1ncc[nH]1)Nc1ccc(Cl)c(Cl)c1`, the IC50 in [1] is more than 5 mg/L; in [3], 0.6 mg/L (≈ 1.92 µM); in data set [4], more than 5 mg/L. Further, the figures for the half-life at 1 µM in [2] and in data set [5] were 37.6 min and more than 60 min, respectively. Further, the Activity result in data set [8] and in data set [9] was “Toxic” in each case.
Regarding `CC(C)(C)C(=O)N/C(=N/c1nccn1C(C)(C)C)Nc1ccc(Cl)c(Cl)c1`, the IC50 in data set [1], in [3] and in [4] was more than 5 mg/L in each case. Besides, the half-life at 1 µM in data set [2] and in data set [5] was more than 60 min each time.
Turning to `N/C(=N\c1ncc[nH]1)Nc1ccc(Cl)c(Cl)c1`, the IC50 is 2.5 mg/L (≈ 9.26 µM) in [1], 1.4 mg/L (≈ 5.18 µM) in data set [3] and 0.5 mg/L (≈ 1.85 µM) in [4]. Further, the half-life at 1 µM came out at 23.6 min in data set [2] and 42.5 min in [5]. The result in data set [6] and in [7] was inactive.
For the molecule `CCC(CC)C(=O)N/C(=N/c1nccn1C(C)(C)C)Nc1ccc(Cl)c(Cl)c1`, the IC50 in [1], in [3] and in [4] was more than 5 mg/L in each case. Moreover, the figures for the half-life at 1 µM in data set [2] and in data set [5] were 12.5 min and 26 min, respectively. Moreover, in data set [6], the outcome was inactive.
Take `CC(C)N1CCN=C1/N=C(/Nc1ccc(Cl)c(Cl)c1)N1CCCCC1`: the values for the IC50 in data set [1], in data set [3] and in [4] were 0.3 mg/L (≈ 0.785 µM), 0.2 mg/L (≈ 0.523 µM) and 0.4 mg/L (≈ 1.05 µM), respectively. The half-life at 1 µM in data set [2] was 21.5 min; in data set [5], more than 60 min. In addition, the Activity entry in data set [8] and in data set [9] was “Toxic” in each case.
